ChEMBL document CHEMBL1143390 (Bioorg Med Chem, 2009)
pEC50, pIC50: −log10 of the molar value.

Experiments:
[1] = Chemical stability in Tris-HCl buffer assessed as hydrolysis half life at pH 8 in presence of porcine esterase; assay type: physicochemical; conditions: pig, isolated protein
Outline: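 Prodrug at 1.4 mM final in pH 8.0 Tris-HCl with 5% DMSO and 20 μg/mL porcine esterase, incubated at 37 ± 0.5 °C. Aliquots quenched in ice-cold methanol/acetonitrile 1/1, filtered and analysed by HPLC. Enzyme activity checked with ethyl butyrate substrate.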

Vero = assay: Cytotoxicity against african green monkey Vero cells after 2 days by MTT assay; conditions: Chlorocebus sabaeus, 48 h
[2] = system: Human immunodeficiency virus 1; assay: Antiviral activity against HIV1 LAI infected in PBM cells; conditions: Human immunodeficiency virus 1, LAI, PBMC
PBMC = assay: Cytotoxicity against human PBM cells after 4 days by MTT assay; conditions: 96 h
[3] = Chemical stability in phosphate buffer assessed as hydrolysis half life at pH 7.4; assay type: physicochemical
Outline: (§1)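 Prodrug, 1 mM in DMSO, diluted into 10 mM phosphate buffer at pH 2.0 or 7.4, ionic strength 0.1 set with NaCl, final 5% DMSO. Held at 37 ± 0.5 °C in screw-capped vials. Samples drawn over time, filtered and analysed by HPLC. Half-life from linear regression of a pseudo-first-order plot.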

CCRF-CEM = assay: Cytotoxicity against human CEM cells after 3 days by MTT assay; assay type: cell-based; conditions: 72 h
Outline: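 CEM T-lymphoblastoid cells in log phase, seeded at 2.5×10^3 cells/well with 10-fold serial dilutions of drug. Incubated 3 days at 37 °C in humidified 5% CO2-air. MTT dye added overnight, then solubilization for 5 h and read at 570 nm. IC50 from the concentration-response curve by the median effect method.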

[4] = Chemical stability in phosphate buffer assessed as hydrolysis half life at pH 2.0; assay type: physicochemical; outline: as §1

| Structure (SMILES) | t1/2 [1] [h] | pEC50 [2] | EC90 [2] [µM] | t1/2 [3] [h] | t1/2 [4] [h] | pIC50 (Vero) | pIC50 (PBMC) | pIC50 (CCRF-CEM) |
| --- | --- | --- | --- | --- | --- | --- | --- | --- |
| CC[C@H](C)[C@H](N)C(=O)OC[C@@H]1OC[C@H](n2cc(C)c(=O)[nH]c2=O)O1.Cl | 0.292 | 5.52 | 9.9 | 34 | 13.3 | < 4.00 | < 4.00 | < 4.00 |
| Cc1cn([C@H]2CO[C@@H](COC(=O)CN)O2)c(=O)[nH]c1=O.Cl | 0.207 | 5.60 | 8.4 | 22 | 8.67 | < 4.00 | < 4.00 | < 4.00 |
| Cc1cn([C@H]2CO[C@@H](COC(=O)[C@@H](N)CC(C)C)O2)c(=O)[nH]c1=O.Cl | 0.298 | 5.48 | 12.4 | 35.83 | 14.5 | < 4.00 | < 4.00 | < 4.00 |
| Cc1cn([C@H]2CO[C@@H](COC(=O)[C@@H](N)Cc3c[nH]c4ccccc34)O2)c(=O)[nH]c1=O.Cl | 0.297 | 5.77 | 8 | 7 | 5.33 | < 4.00 | < 4.00 | < 4.00 |
| CCCCCCCCCCCCCCCC(=O)OC[C@@H]1OC[C@H](n2cc(C)c(=O)[nH]c2=O)O1 | 0.8 | 4.63 | > 100 | – | – | 4.04 | < 4.00 | < 4.00 |
| CC(=O)OC[C@@H]1OC[C@H](n2cc(C)c(=O)[nH]c2=O)O1 | 0.272 | 5.54 | 12.3 | 44.17 | 26.33 | < 4.00 | < 4.00 | 4.00 |
| Cc1cn([C@H]2CO[C@@H](COC(=O)C(C)(C)N)O2)c(=O)[nH]c1=O.Cl | 0.223 | 5.66 | 7.6 | 31.17 | 15.3 | < 4.00 | < 4.00 | < 4.00 |
| Cc1cn([C@H]2CO[C@@H](COC(=O)C3CC3)O2)c(=O)[nH]c1=O | 0.288 | 5.33 | 15.1 | 46.67 | 20 | < 4.00 | < 4.00 | < 4.00 |
| Cc1cn([C@H]2CO[C@@H](COC(=O)[C@@H]3CCCN3)O2)c(=O)[nH]c1=O.Cl | 0.227 | 5.85 | 7.3 | 6.33 | 3.83 | < 4.00 | < 4.00 | < 4.00 |
| Cc1cn([C@H]2C[C@H](N=[N+]=[N-])[C@@H](CO)O2)c(=O)[nH]c1=O [ZIDOVUDINE] | – | – | 0.04 | – | – | – | < 4.00 | – |

Second part, led by results:

| t1/2 [1] [h] | pEC50 [2] | EC90 [2] [µM] | t1/2 [3] [h] | t1/2 [4] [h] | Structure (SMILES) | pIC50 (Vero) | pIC50 (PBMC) | pIC50 (CCRF-CEM) |
| --- | --- | --- | --- | --- | --- | --- | --- | --- |
| 0.223 | 6.05 | 6.3 | 4 | 3.17 | Cc1cn([C@H]2CO[C@@H](COC(=O)[C@@H](N)CCC(=O)O)O2)c(=O)[nH]c1=O.Cl | < 4.00 | < 4.00 | < 4.00 |
| 0.293 | 5.85 | 9.7 | – | – | Cc1cn([C@H]2CO[C@@H](COCOC(=O)C(C)(C)C)O2)c(=O)[nH]c1=O | < 4.00 | < 4.00 | < 4.00 |
| 0.323 | 6.01 | 6.5 | 30 | 12.2 | Cc1cn([C@H]2CO[C@@H](COC(=O)[C@H](N)C(C)C)O2)c(=O)[nH]c1=O.Cl | < 4.00 | < 4.00 | < 4.00 |
| 0.315 | 6.25 | 4.9 | 36.67 | 16 | Cc1cn([C@H]2CO[C@@H](COC(=O)[C@@H](N)C(C)C)O2)c(=O)[nH]c1=O.Cl | < 4.00 | < 4.00 | < 4.00 |
| 0.322 | 5.89 | 3.9 | 53.33 | 30.83 | Cc1cn([C@H]2CO[C@@H](COC(=O)C3CCCCC3)O2)c(=O)[nH]c1=O | < 4.00 | < 4.00 | < 4.00 |
| 0.26 | 6.00 | 5.2 | 15.7 | 7.17 | Cc1cn([C@H]2CO[C@@H](COC(=O)[C@H](N)Cc3ccccc3)O2)c(=O)[nH]c1=O.Cl | < 4.00 | < 4.00 | < 4.00 |
| 0.308 | 6.40 | 2.5 | 53 | 26.67 | CCCCC(=O)OC[C@@H]1OC[C@H](n2cc(C)c(=O)[nH]c2=O)O1 | 4.31 | < 4.00 | < 4.00 |
| 0.483 | 6.22 | 4.3 | 54.17 | 30 | CCCCCCCC(=O)OC[C@@H]1OC[C@H](n2cc(C)c(=O)[nH]c2=O)O1 | < 4.00 | < 4.00 | < 4.00 |
| 0.232 | 6.01 | 8.3 | 26.67 | 14.5 | Cc1cn([C@H]2CO[C@@H](COC(=O)[C@H](C)N)O2)c(=O)[nH]c1=O.Cl | < 4.00 | < 4.00 | < 4.00 |
| 0.243 | 6.06 | 4.4 | 17.83 | 9.17 | Cc1cn([C@H]2CO[C@@H](COC(=O)[C@@H](N)Cc3ccccc3)O2)c(=O)[nH]c1=O.Cl | < 4.00 | < 4.00 | < 4.00 |
| 0.683 | 6.40 | 3.2 | – | – | CCCCCCCCCCCC(=O)OC[C@@H]1OC[C@H](n2cc(C)c(=O)[nH]c2=O)O1 | < 4.00 | < 4.00 | < 4.00 |
| 0.283 | 5.89 | 14.5 | 46.33 | 21.67 | Cc1cn([C@H]2CO[C@@H](COC(=O)C(C)(C)C)O2)c(=O)[nH]c1=O | 4.74 | < 4.00 | < 4.00 |
